The values that follow come from ChEMBL document CHEMBL3232838, “Synthesis, crystal structure and biological evaluation of some novel 1,2,4-triazolo[3,4-b]-1,3,4-thiadiazoles and 1,2,4-triazolo[3,4-b]-1,3,4-thiadiazines” (Eur J Med Chem, 2014).

What is called IC50 is the midpoint of a concentration-inhibition curve. For orientation: inhibition means the change of the read-out against control, counted positive when it falls.

One assay addresses Acetylcholinesterase (Electrophorus electricus, UniProt O42275). As to the kind of experiment: Inhibition of electric eel acetylcholinesterase using acetylthiocholine iodide as substrate preincubated for 10 mins before substrate addition after 15 mins by Ellman's method. Background: DTNB colorimetry detects thiols as they appear.
In the next assay the target is Cholinesterase (Homo sapiens, UniProt P06276). The assay can be described thus: Inhibition of human BChE using butyrylthiocholine iodide as substrate preincubated for 10 mins before substrate addition after 15 mins by Ellman's method. The method, boiled down:
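Ellman assay in 50 mM Tris-HCl, 0.1 M NaCl, 0.02 M MgCl2, pH 8.0, with DMSO at 1% final. hBChE (3.4 U/mg) is preincubated with compound for 10 min at 25 °C. Blanks lack enzyme or substrate. IC50 from linear regression.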

Assay [1] has as its target Intestinal-type alkaline phosphatase (Bos taurus, UniProt P19111). The assay can be described thus: Inhibition of calf intestinal alkaline phosphatase using p-nitrophenyl phosphate as substrate preincubated for 10 mins before substrate addition after 30 mins.
The nature of assay [2]: Anticancer activity against Syrian golden hamster BHK21 cells at 100 uM after 48 hrs by SRB assay. It counts as functional. The settings on record: Mesocricetus auratus, BHK-21, 48 h; read-out: GI. An outline of the steps: (§1)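 RPMI-1640 culture with 10% heat-inactivated FBS, 2 mM glutamine, 1 mM pyruvate and penicillin/streptomycin at 37 °C, 5% CO2. Cells per 96-well well: H157 10⁴, BHK-21 5×10⁴. After 24 h, monolayers were exposed to 100, 10, 1 or 0.1 µM compound for 48 h, with vincristine as standard. Cells were fixed in cold 50% TCA (4 °C, 1 h) and stained with 0.4% SRB in 1% acetic acid (30 min). Dye was dissolved in 10 mM Tris and read at A490 minus A630. Read-out was percent inhibition.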
Background: Sulforhodamine B stains cellular protein and so reports cell mass.

Assay [3] in a line: Anticancer activity against Syrian golden hamster BHK21 cells at 10 uM after 48 hrs by SRB assay. It counts as functional. Particulars: Mesocricetus auratus, BHK-21, 48 h; read-out: GI. An outline of the steps:
as §1

A short description of assay [4]: Anticancer activity against Syrian golden hamster BHK21 cells at 1 uM after 48 hrs by SRB assay. It is filed as functional. Particulars: Mesocricetus auratus, BHK-21, 48 h; read-out: GI. An outline of the steps:
as §1

Assay [5] can be described thus: Anticancer activity against Syrian golden hamster BHK21 cells at 0.1 uM after 48 hrs by SRB assay. Particulars: Mesocricetus auratus, BHK-21, 48 h; read-out: GI. It is filed as functional. The method, boiled down: as §1
For assay [6], the system named is NCI-H157. As to the kind of experiment: Anticancer activity against human NCI-H157 cells at 100 uM after 48 hrs by SRB assay. It is filed as functional. The settings on record: NCI-H157, 48 h, read-out: GI. The method, boiled down: as §1
Assay [7] deals with NCI-H157. As to the kind of experiment: Anticancer activity against human NCI-H157 cells at 10 uM after 48 hrs by SRB assay. It is filed as functional. Particulars: NCI-H157, 48 h, read-out: GI. The method, boiled down:
as §1

In assay [8] the test system is NCI-H157. As to the kind of experiment: Anticancer activity against human NCI-H157 cells at 1 uM after 48 hrs by SRB assay. The settings on record: NCI-H157, 48 h, read-out: GI. It counts as functional. An outline of the steps: as §1
Assay [9] deals with NCI-H157. As to the kind of experiment: Anticancer activity against human NCI-H157 cells at 0.1 uM after 48 hrs by SRB assay. The settings on record: NCI-H157, 48 h, read-out: GI. It counts as functional. The method, boiled down:
as §1

Assay [10] deals with Leishmania major. The assay can be described thus: Antileishmanial activity against promastigote form of Leishmania major at 100 uM after 72 hrs by MTT assay. It is filed as functional. An outline of the steps: (§2)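 Log-phase promastigotes grown at 25 °C in phenol-red-free D-MEM/F-12 with 10% heat-inactivated FBS, washed in PBS, seeded at 2.5×10⁶/mL (100 µL/well). Compounds in triplicate wells, 72 h at 25 °C; amphotericin B standard. MTT (5 mg/mL stock) 3 h, stopped with 50% isopropanol/10% SDS, OD570 minus 690. Percent inhibition vs control; mean ± SEM of three independent experiments.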

The test system of assay [11] is Leishmania major. The assay can be described thus: Antileishmanial activity against promastigote form of Leishmania major at 10 uM after 72 hrs by MTT assay. It counts as functional. An outline of the steps: as §2
(Formazan colour is commonly taken as a measure of viable cells.)

Assay [12] concerns Leishmania major. The assay can be described thus: Antileishmanial activity against promastigote form of Leishmania major at 1 uM after 72 hrs by MTT assay. It counts as functional. An outline of the steps: as §2
In assay [13] the test system is Leishmania major. As to the kind of experiment: Antileishmanial activity against promastigote form of Leishmania major at 0.1 uM after 72 hrs by MTT assay. It is filed as functional. An outline of the steps: as §2

Chain of Intestinal-type alkaline phosphatase (P19111 whole entry): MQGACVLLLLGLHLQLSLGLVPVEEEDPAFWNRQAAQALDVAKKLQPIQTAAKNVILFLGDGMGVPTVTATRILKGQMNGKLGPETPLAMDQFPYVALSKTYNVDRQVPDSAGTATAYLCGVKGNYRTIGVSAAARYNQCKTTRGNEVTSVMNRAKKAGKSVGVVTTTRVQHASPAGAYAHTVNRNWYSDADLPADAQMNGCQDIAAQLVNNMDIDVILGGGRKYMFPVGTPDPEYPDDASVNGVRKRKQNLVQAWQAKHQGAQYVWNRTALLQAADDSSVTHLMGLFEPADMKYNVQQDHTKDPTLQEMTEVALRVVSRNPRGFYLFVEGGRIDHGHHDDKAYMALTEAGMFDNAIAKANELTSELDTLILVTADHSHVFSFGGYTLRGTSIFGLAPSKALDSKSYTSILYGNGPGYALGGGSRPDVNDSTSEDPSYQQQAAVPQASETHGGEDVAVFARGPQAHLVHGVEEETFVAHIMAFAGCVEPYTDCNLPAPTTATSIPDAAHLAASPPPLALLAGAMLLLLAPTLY
Chain of Cholinesterase (P06276 whole entry): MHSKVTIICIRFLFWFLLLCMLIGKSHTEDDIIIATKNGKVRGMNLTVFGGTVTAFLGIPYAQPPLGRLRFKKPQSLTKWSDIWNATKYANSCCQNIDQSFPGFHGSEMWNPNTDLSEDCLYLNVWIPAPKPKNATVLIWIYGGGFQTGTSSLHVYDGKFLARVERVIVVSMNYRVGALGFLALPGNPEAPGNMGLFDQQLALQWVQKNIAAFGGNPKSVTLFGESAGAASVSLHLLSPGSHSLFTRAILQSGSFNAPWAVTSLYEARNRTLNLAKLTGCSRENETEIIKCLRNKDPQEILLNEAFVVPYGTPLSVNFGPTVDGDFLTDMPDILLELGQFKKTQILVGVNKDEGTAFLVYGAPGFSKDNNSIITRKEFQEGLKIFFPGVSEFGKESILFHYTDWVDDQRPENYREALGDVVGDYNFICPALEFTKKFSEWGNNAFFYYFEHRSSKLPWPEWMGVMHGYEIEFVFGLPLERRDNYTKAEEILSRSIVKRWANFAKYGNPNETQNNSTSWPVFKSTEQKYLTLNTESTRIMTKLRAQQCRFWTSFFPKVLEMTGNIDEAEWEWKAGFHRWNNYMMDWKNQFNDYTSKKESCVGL
Chain of Acetylcholinesterase (O42275 whole entry): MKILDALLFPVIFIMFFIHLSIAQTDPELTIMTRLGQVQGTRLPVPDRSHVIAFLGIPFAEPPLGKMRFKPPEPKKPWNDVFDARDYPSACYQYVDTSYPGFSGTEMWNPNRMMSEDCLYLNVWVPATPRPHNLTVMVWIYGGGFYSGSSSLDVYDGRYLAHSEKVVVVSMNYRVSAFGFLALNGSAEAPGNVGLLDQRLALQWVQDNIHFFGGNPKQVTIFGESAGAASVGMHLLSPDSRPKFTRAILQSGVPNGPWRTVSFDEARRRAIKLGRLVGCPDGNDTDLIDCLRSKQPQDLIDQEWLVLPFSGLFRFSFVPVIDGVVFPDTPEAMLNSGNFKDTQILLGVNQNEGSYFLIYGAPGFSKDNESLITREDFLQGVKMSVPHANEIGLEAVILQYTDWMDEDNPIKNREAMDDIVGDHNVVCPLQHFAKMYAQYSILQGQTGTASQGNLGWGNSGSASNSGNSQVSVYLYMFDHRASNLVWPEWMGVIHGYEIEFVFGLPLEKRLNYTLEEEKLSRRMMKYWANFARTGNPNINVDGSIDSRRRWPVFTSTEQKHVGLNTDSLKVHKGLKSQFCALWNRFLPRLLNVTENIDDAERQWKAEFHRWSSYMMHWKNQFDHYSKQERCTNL

With `c1ccc(-c2ccc(C3=Nn4c(nnc4-c4ccncc4)SC3)cc2)cc1`, the IC50 on Acetylcholinesterase was 16.1 µM; against Cholinesterase it was 42.6 µM; in assay [1], 3.84 µM. Also, the inhibition of growth at 100 µM in [2] stood at 45.8%; in the assay on NCI-H157 [6], 56.9%. Besides, the inhibition of growth at 10 µM in [3] amounted to 41.8%; in the assay on NCI-H157 [7], 62.3%. The inhibition of growth at 1 µM in [4] stood at 37.5%; with NCI-H157 [8], 47.8%. In addition, the inhibition of growth at 0.1 µM worked out at 32.7% in assay [5] and 44.5% in the assay with NCI-H157 [9]. Further, the inhibition at 100 µM in the assay on Leishmania major [10] was 61.2%. The same compound displayed an inhibition at 10 µM with Leishmania major [11] of 58.9%. The inhibition at 1 µM with Leishmania major [12] came to 55.9%. In addition, the inhibition at 0.1 µM with Leishmania major [13] was determined as 52.3%.

The compound `C[C@@H]1[C@H](O)[C@@H](C)/C=C/C=C/C=C/C=C/C=C/C=C/C=C/[C@H](O[C@@H]2O[C@H](C)[C@@H](O)[C@H](N)[C@@H]2O)C[C@@H]2O[C@](O)(C[C@@H](O)C[C@@H](O)[C@H](O)CC[C@@H](O)C[C@@H](O)CC(=O)O[C@H]1C)C[C@H](O)[C@H]2C(=O)O` [AMPHOTERICIN B] came in with an inhibition at 100 µM in the assay with Leishmania major [10] of 79.8%. In the assay on Leishmania major [11], this compound registered an inhibition at 10 µM of 76.3%. Further, in the assay with Leishmania major [12], the inhibition at 1 µM worked out at 74.8%. In the assay with Leishmania major [13], 0.1 µM produced 69.9% inhibition.

On to `CN(C)C(=O)Oc1cccc([N+](C)(C)C)c1` [NEOSTIGMINE], for which the IC50 stood at 14.2 µM against Acetylcholinesterase and 26.1 µM against Cholinesterase.

Regarding `Fc1cccc(C2=Nn3c(nnc3-c3ccncc3)SC2)c1`, the IC50 worked out at 18.6 µM against Acetylcholinesterase and 9.83 µM in assay [1]. Besides, the inhibition on Cholinesterase came to 38.7%. Also, the inhibition of growth at 100 µM in assay [2] was 64.3%; with NCI-H157 [6] it was 78.6%. The inhibition of growth at 10 µM turned out to be 61.2% in [3] and 75.6% in the assay on NCI-H157 [7]. Also, the inhibition of growth at 1 µM in assay [4] was determined as 56.9%; in the assay on NCI-H157 [8] it was 72.3%. Besides, the figures for the inhibition of growth at 0.1 µM (in assay [5]; in the assay with NCI-H157 [9]) were 54.6% and 69.6%, respectively. This compound also returned an inhibition at 100 µM in the assay with Leishmania major [10] of 52.3%. At 10 µM the inhibition with Leishmania major [11] was 49.6%. The same compound yielded an inhibition at 1 µM in the assay on Leishmania major [12] of 46.1%. This compound also registered an inhibition at 0.1 µM with Leishmania major [13] of 44.9%.

`Fc1cc(Cl)ccc1-c1nn2c(-c3ccncc3)nnc2s1`: the IC50 against Acetylcholinesterase was 21.3 µM; at Cholinesterase it was 9.57 µM; in assay [1], 0.92 µM. In addition, the inhibition of growth at 100 µM in assay [2] is 55.6%; in the assay with NCI-H157 [6], 85.5%. The inhibition of growth at 10 µM in [3] is 51.6%; in the assay with NCI-H157 [7] it was 80.9%. The inhibition of growth at 1 µM in assay [4] stood at 47.2%; in the assay with NCI-H157 [8], 77.8%. Moreover, the inhibition of growth at 0.1 µM in assay [5] is 44.4%; with NCI-H157 [9], 73.7%. Testing at 100 µM in the assay on Leishmania major [10] gave an inhibition of 52.5%. In the assay with Leishmania major [11], this compound gave an inhibition at 10 µM of 49.5%. Also, testing at 1 µM in the assay with Leishmania major [12] gave an inhibition of 46.2%. The compound also showed an inhibition at 0.1 µM in the assay on Leishmania major [13] of 42.5%.

As to `Fc1ccc(-c2nn3c(-c4ccncc4)nnc3s2)cc1Cl`, the results for the IC50 (against Acetylcholinesterase; in [1]) were 30.2 µM and 2.01 µM, respectively. The inhibition on Cholinesterase turned out to be 14.4%. Moreover, the inhibition of growth at 100 µM in assay [2] was 51.4%; with NCI-H157 [6], 53.7%. For the same compound, the inhibition of growth at 10 µM in assay [3] came to 46.3%; with NCI-H157 [7], 50.9%. In addition, the inhibition of growth at 1 µM in assay [4] turned out to be 43.6%; with NCI-H157 [8], 46.6%. Besides, the inhibition of growth at 0.1 µM was 40.9% in [5] and 43.6% with NCI-H157 [9]. For the same compound, the inhibition at 100 µM in the assay with Leishmania major [10] was 56.7%. Besides, the inhibition at 10 µM in the assay on Leishmania major [11] was determined as 54.3%. Further, in the assay on Leishmania major [12], testing at 1 µM gave an inhibition of 51.6%. In the assay with Leishmania major [13], this compound yielded an inhibition at 0.1 µM of 47.7%.
